Our source for the IC50 values is paper PMC12828150 (Acta Pharmaceutica Sinica. B, 2025).

Molecules are shown by their SMILES. pIC50: −log10 of the molar value.

One experiment deals with HepG2. In words: Antiproliferative activity, HepG2 cells. The note with it: read-out: HepG2 IC50. It counts as cell-based. A digest of the protocol:
(§1)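 Cells seeded at 1000 per well in RPMI-1640 with 10% FBS and left 24 h before adding diluted test compound. After 96 h exposure, viability was read by CellTiter-Glo luminescence. Readings were normalised as % of untreated cells and IC50 derived. n = 3, values averaged.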

Another experiment relates to HeLa. The experiment is described as follows: Antiproliferative activity, HeLa cells. It counts as cell-based. The note with it: read-out: HeLa IC50. The gist of the method: as §1

As for `CN1CCC(NC2CCc3[nH]c4c(C(N)=O)ccc(-c5ccccc5Cl)c4c3C2)CC1` (centres unmarked) [WJ0909], the pIC50 with HepG2 was 7.62; in the experiment on HeLa, 7.77.
